Results taken from ChEMBL document CHEMBL1932989, “Dibasic biphenyl H3 receptor antagonists: Steric tolerance for a lipophilic side chain” (Eur J Med Chem, 2012).
Activity calls are given as the source filed them. The calls are words filed in the database; no cut-off is given here.

How the values were obtained:
Histamine H3 receptor [1] = biological target: T1, Histamine H3 receptor (Homo sapiens, UniProt Q9Y5N1); test: Antagonist activity at human histamine H3 receptor expressed in human SK-N-MC cells assessed as inhibition of (R)-alpha-methylhistamine-induced effect after 6 hrs by beta-galactosidase reporter gene assay; type: functional, cell-based
Procedure, shortened: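 SK-N-MC cells expressing human H3 receptor and a β-galactosidase reporter; compounds (1 nM–10 µM) added 10 min before (R)-α-methylhistamine (0.1–100 nM), forskolin 5 µM added 5 min after compound. Incubated 6 h at 37 °C, cells lysed, chlorophenol red β-D-galactopyranoside colour read at 570 nm. Response as % agonist maximum; pKB by Furchgott equation, or pD2' by Van Rossum for non-surmountable antagonism; mean ± SEM.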

[2] = biological target: Histamine H2 receptor (Cavia porcellus) (UniProt P47747); test: Antagonist activity at histamine H2 receptor in guinea pig spontaneously beating isolated atria assessed as changes in rate of spontaneous beating at 1 uM by cardiotachograph analysis
Histamine H4 receptor = Histamine H4 receptor (Homo sapiens, UniProt Q9H3N8); test: Displacement of [3H]histamine from human histamine H4 receptor expressed in GPCR97 transfected human SK-N-MC cells; type: cell-based
Procedure, shortened: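 Membranes of SK-N-MC cells stably expressing human H4, 60 min at room temperature with 10 nM [3H]-histamine, competitor 0.01 nM–10 μM. Filtration with two ice-cold Tris–HCl/EDTA washes. 10 μM histamine defined nonspecific binding. pKi derived from pIC50 by Cheng–Prusoff.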

Histamine H3 receptor [3] = biological target: T1, Histamine H3 receptor; test: Displacement of [3H]RAMHA from human histamine H3 receptor expressed in GPCR97 transfected human SK-N-MC cells; type: cell-based
Procedure, shortened: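 SK-N-MC cell membranes stably expressing human H3; 60 min at room temperature with 0.5 nM [3H]-(R)-α-methylhistamine, competitor 0.01 nM–10 μM. Filtration, two washes with ice-cold 50 mM Tris–HCl/5 mM EDTA. Nonspecific binding with 10 μM histamine. pIC50 from displacement curves converted to pKi by Cheng–Prusoff; means ± SEM.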

Histamine H3 receptor [4] = biological target: Histamine H3 receptor (Rattus norvegicus, UniProt Q9QYN8); test: Displacement of [3H]RAMHA from rat histamine H3 receptor in rat cerebral cortex membranes; type: cell membranes, Membrane
Procedure, shortened: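 Rat brain membranes (Kilpatrick method) incubated 45 min with 0.5 nM [3H]-(R)-α-methylhistamine and compound (0.03 nM–10 μM) in 50 mM Tris–HCl pH 7.4, 50 mM NaCl, 0.5 mM EDTA. Vacuum filtration, two ice-cold buffer rinses. Nonspecific binding with 10 μM thioperamide. pIC50 converted to pKi via Cheng–Prusoff; means ± SEM.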

[5] = biological target: Histamine H1 receptor (Cavia porcellus) (UniProt P31389); test: Antagonist activity at histamine H1 receptor in guinea pig longitudinally mounted ileum assessed as […] up to 10 uM […]; type: functional, tissue-based
[6] = biological target: Histamine H2 receptor (Cavia porcellus) (UniProt P47747); details: Ileum
[7] = biological target: Neuronal acetylcholine receptor subunit alpha-7 (Homo sapiens) (UniProt P36544); test: Displacement of [125I]alpha-bungarotoxin from human alpha7 nicotinic receptor at 1 uM by scintillation counting
Procedure, shortened: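 Membrane homogenates bearing human α7 nicotinic receptor (20 µg protein) incubated 120 min at 37 °C with 0.05 nM [125I]α-bungarotoxin in 50 mM K2HPO4/KH2PO4 pH 7.4, 10 mM MgCl2, 0.1% BSA. Nonspecific binding with 1 µM α-bungarotoxin. Filtration on PEI-soaked glass fibre, scintillation counting; % inhibition of specific binding, duplicate.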

Sequence of Histamine H4 receptor (Q9H3N8 whole entry): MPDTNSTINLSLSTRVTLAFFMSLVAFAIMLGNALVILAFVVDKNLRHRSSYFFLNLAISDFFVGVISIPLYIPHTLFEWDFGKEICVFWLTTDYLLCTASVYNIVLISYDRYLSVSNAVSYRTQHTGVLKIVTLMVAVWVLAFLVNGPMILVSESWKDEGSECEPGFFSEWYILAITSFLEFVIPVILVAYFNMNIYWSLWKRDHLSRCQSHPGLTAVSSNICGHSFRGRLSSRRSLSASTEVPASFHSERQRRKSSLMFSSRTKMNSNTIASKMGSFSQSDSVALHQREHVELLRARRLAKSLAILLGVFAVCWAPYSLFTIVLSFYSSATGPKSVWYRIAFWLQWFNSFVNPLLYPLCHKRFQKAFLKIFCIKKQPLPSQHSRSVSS
Sequence of Histamine H1 receptor (Cavia porcellus) (P31389 whole entry): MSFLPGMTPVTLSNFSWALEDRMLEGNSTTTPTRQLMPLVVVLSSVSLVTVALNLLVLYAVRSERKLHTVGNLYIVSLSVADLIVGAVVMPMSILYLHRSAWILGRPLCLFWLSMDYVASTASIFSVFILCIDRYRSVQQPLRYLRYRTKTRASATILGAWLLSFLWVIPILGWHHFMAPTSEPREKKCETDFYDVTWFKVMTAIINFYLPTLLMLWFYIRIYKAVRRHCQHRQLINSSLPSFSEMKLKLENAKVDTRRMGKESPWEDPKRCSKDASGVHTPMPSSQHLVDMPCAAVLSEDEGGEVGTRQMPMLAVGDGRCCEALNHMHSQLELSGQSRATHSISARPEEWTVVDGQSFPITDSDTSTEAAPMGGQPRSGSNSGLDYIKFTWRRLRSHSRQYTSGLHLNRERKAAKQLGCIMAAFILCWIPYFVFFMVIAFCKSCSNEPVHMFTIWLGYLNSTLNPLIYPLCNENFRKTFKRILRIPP
T1 sequence (Q9Y5N1 whole entry): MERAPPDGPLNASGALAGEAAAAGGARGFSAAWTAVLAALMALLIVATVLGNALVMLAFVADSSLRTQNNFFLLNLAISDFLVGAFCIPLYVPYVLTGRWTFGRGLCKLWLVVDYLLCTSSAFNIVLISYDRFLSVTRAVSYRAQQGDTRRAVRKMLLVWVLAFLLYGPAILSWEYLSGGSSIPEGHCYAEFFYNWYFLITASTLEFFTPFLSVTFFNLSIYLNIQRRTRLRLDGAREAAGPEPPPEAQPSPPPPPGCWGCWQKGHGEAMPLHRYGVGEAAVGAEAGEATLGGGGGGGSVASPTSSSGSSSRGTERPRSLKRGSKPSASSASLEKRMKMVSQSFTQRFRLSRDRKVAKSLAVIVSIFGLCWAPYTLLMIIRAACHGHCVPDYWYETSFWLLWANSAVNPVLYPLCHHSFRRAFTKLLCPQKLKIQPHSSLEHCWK
Sequence of Histamine H2 receptor (Cavia porcellus) (P47747 whole entry): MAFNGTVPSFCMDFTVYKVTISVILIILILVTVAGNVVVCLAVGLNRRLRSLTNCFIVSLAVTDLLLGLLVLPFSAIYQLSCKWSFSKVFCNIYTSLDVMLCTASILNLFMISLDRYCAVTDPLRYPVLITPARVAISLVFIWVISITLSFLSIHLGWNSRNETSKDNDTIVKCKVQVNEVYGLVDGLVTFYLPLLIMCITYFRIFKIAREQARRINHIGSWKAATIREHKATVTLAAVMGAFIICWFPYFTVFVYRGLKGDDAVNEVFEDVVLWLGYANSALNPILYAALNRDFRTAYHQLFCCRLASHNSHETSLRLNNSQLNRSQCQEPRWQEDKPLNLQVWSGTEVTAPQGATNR
Sequence of Histamine H3 receptor (Rattus norvegicus, UniProt Q9QYN8) (Q9QYN8 whole entry): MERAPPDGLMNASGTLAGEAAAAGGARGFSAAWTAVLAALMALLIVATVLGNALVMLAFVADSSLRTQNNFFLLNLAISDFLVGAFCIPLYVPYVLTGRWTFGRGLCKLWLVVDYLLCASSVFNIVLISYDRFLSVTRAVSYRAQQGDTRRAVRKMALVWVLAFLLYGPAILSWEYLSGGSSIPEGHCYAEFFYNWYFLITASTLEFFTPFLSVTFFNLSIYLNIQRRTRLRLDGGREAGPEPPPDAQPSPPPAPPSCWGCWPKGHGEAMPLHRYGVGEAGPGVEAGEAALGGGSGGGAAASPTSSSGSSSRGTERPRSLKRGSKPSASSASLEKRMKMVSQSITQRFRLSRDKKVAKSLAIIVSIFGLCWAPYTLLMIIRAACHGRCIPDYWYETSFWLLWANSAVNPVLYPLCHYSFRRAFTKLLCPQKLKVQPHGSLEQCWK
Sequence of Neuronal acetylcholine receptor subunit alpha-7 (Homo sapiens) (P36544 whole entry): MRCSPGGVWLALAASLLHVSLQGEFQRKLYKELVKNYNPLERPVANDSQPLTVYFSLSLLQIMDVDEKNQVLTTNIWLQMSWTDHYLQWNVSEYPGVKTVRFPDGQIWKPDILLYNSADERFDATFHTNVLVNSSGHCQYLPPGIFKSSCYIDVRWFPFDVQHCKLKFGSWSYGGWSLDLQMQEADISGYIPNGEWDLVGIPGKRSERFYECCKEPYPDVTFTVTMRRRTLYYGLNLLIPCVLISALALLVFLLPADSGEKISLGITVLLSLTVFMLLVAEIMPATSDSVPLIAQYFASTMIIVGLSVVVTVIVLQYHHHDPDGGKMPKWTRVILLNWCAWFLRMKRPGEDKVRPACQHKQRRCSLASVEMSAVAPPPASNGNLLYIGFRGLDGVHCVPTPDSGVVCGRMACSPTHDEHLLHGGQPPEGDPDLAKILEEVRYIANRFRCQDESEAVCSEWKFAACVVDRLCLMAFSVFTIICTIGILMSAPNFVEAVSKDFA

`COc1ccc(OCCC[C@@H](c2ccc(-c3ccc(CN4CCCCC4)cc3)cc2)N2CCC[C@@H]2C)cc1` was tested, and the pKb (Histamine H3 receptor [1]) was 8.71, the Activity [2] was “inactive” and the Ki (Histamine H4 receptor) was ≥ 31600 nM. For the same compound, the Ki (Histamine H3 receptor [3]) was 2.04 nM, the Ki (Histamine H3 receptor [4]) was 2.09 nM and the Activity [5] was “inactive”.
In the case of `CCCC[C@H](c1ccc(-c2ccc(CN3CCCCC3)cc2)cc1)N1CCC[C@@H]1C`, the pKb (Histamine H3 receptor [1]) is reported as 8.81, the Activity [2] is reported as “inactive” and the Ki (Histamine H4 receptor) is reported as ≥ 31600 nM. The Ki (Histamine H3 receptor [3]) was 1.55 nM, the Ki (Histamine H3 receptor [4]) was 8.71 nM and the Activity [5] was “inactive”.
In the case of `CCCC[C@@H](c1ccc(-c2ccc(CN3CCCCC3)cc2)cc1)N1CCC[C@@H]1C`, the pKb (Histamine H3 receptor [1]) is reported as 8.37, the Activity [2] is reported as “inactive” and the Ki (Histamine H4 receptor) is reported as ≥ 31600 nM. The Ki (Histamine H3 receptor [3]) was 1.26 nM, the Ki (Histamine H3 receptor [4]) was 1.41 nM and the Activity [5] was “inactive”.
`CCCC[C@H](c1ccc(-c2ccc(CN3CCCCC3)cc2)cc1)N1CCC[C@H]1C` was tested, and the pKb (Histamine H3 receptor [1]) was 8.8, the Ki (Histamine H4 receptor) was ≥ 31600 nM and the Ki (Histamine H3 receptor [3]) was 2.45 nM. For the same compound, the Ki (Histamine H3 receptor [4]) was 12.6 nM, the Activity [5] was “inactive” and the pKb [6] was 5.13.
`c1ccc(CC(c2ccc(-c3ccc(CN4CCCCC4)cc3)cc2)N2CCCCC2)cc1` (racemic) was tested, and the pKb (Histamine H3 receptor [1]) was 8.3, the Activity [2] was “inactive” and the Ki (Histamine H4 receptor) was ≥ 31600 nM. For the same compound, the Ki (Histamine H3 receptor [3]) was 19.1 nM, the Ki (Histamine H3 receptor [4]) was 112 nM and the Activity [5] was “inactive”.
`CCCC[C@@H](c1ccc(-c2ccc(CN3CCCCC3)cc2)cc1)N1CCCC[C@@H]1C` was tested, and the pKb (Histamine H3 receptor [1]) was 8.94, the Activity [2] was “inactive” and the Ki (Histamine H4 receptor) was ≥ 31600 nM. For the same compound, the Ki (Histamine H3 receptor [3]) was 2.45 nM, the Ki (Histamine H3 receptor [4]) was 26.3 nM and the Activity [5] was “inactive”.
With `COCCC[C@H](c1ccc(-c2ccc(CN3CCCCC3)cc2)cc1)N1CCC[C@@H]1C` the pKb (Histamine H3 receptor [1]) was 9.64, the Activity [2] was “inactive” and the Ki (Histamine H4 receptor) was ≥ 31600 nM. For the same compound, the Ki (Histamine H3 receptor [3]) was 2 nM, the Ki (Histamine H3 receptor [4]) was 1.48 nM and the Activity [5] was “inactive”.
`CN(C)C(Cc1ccccc1)c1ccc(-c2ccc(CN3CCCCC3)cc2)cc1` (racemic) was tested, and the pKb (Histamine H3 receptor [1]) was 7.56, the Activity [2] was “inactive” and the Ki (Histamine H4 receptor) was ≥ 31600 nM. The Ki (Histamine H3 receptor [3]) was 16.6 nM, the Ki (Histamine H3 receptor [4]) was 30.2 nM and the Activity [5] was “inactive”.
In the case of `CCCCCc1ccc(-c2ccc(CN3CCCCC3)cc2)cc1`, the Activity [2] is reported as “inactive”, the Ki (Histamine H4 receptor) is reported as ≥ 31600 nM and the Ki (Histamine H3 receptor [3]) is reported as 12900 nM. The Ki (Histamine H3 receptor [4]) was 60300 nM.
For `c1cc(-c2ccc(CN3CCCCC3)cc2)ccc1CN1CCCCC1`, the pKb (Histamine H3 receptor [1]) was 8.77.
In the case of `C[C@@H]1CCCN1Cc1ccc(-c2ccc(CN3CCCCC3)cc2)cc1`, the pKb (Histamine H3 receptor [1]) is reported as 9.16, the Activity [2] is reported as “inactive” and the Ki (Histamine H4 receptor) is reported as ≥ 31600 nM. For the same compound, the Ki (Histamine H3 receptor [3]) was 1.48 nM, the Ki (Histamine H3 receptor [4]) was 3.55 nM and the Activity [5] was “inactive”.
`COc1ccc(OCCC[C@H](c2ccc(-c3ccc(CN4CCCCC4)cc3)cc2)N2CCC[C@@H]2C)cc1` was tested, and the pKb (Histamine H3 receptor [1]) was 8.71, the Activity [2] was “inactive” and the Ki (Histamine H4 receptor) was ≥ 31600 nM. The Ki (Histamine H3 receptor [3]) was 1.26 nM, the Ki (Histamine H3 receptor [4]) was 6.61 nM and the Activity [5] was “inactive”.
For `C[C@H]1CCCN1[C@@H](CCCOc1ccccc1)c1ccc(-c2ccc(CN3CCCCC3)cc2)cc1`, the pKb (Histamine H3 receptor [1]) was 9.15, the Activity [2] was “inactive” and the Ki (Histamine H4 receptor) was ≥ 31600 nM. The Ki (Histamine H3 receptor [3]) was 2.57 nM, the Ki (Histamine H3 receptor [4]) was 4.68 nM and the Activity [5] was “inactive”.
For `CCCC[C@@H](c1ccc(-c2ccc(CN3CCCCC3)cc2)cc1)N1CCC[C@H]1C`, the pKb (Histamine H3 receptor [1]) was 8.58, the Activity [2] was “inactive” and the Ki (Histamine H4 receptor) was ≥ 31600 nM. The Ki (Histamine H3 receptor [3]) was 2.34 nM, the Ki (Histamine H3 receptor [4]) was 16.2 nM and the Activity [5] was “inactive”.
With `CCCCC(c1ccc(-c2ccc(C)cc2)cc1)N1CCCCC1` (racemic) the Activity [2] was “inactive”, the Ki (Histamine H4 receptor) was ≥ 31600 nM and the Ki (Histamine H3 receptor [3]) was 13500 nM. For the same compound, the Ki (Histamine H3 receptor [4]) was 43700 nM.
For `C[C@@H]1CCCN1Cc1ccc(-c2ccc(C(Cc3ccccc3)N3CCCCC3)cc2)cc1` (mixture of isomers), the pKb (Histamine H3 receptor [1]) was 8.87, the Activity [2] was “inactive” and the Ki (Histamine H4 receptor) was ≥ 31600 nM. The Ki (Histamine H3 receptor [3]) was 5.62 nM, the Ki (Histamine H3 receptor [4]) was 29.5 nM and the Activity [5] was “inactive”.
In the case of `COCCC[C@@H](c1ccc(-c2ccc(CN3CCCCC3)cc2)cc1)N1CCC[C@@H]1C`, the pKb (Histamine H3 receptor [1]) is reported as 10, the Activity [2] is reported as “inactive” and the Ki (Histamine H4 receptor) is reported as ≥ 31600 nM. The Ki (Histamine H3 receptor [3]) was 0.871 nM, the Ki (Histamine H3 receptor [4]) was 1.78 nM and the Activity [5] was “inactive”.
In the case of `C[C@H]1CCCN1[C@H](CCCOc1ccccc1)c1ccc(-c2ccc(CN3CCCCC3)cc2)cc1`, the pKb (Histamine H3 receptor [1]) is reported as 8.48, the Activity [2] is reported as “inactive” and the Ki (Histamine H4 receptor) is reported as ≥ 31600 nM. For the same compound, the inhibition [7] was “inactive”, the Ki (Histamine H3 receptor [3]) was 0.513 nM and the Ki (Histamine H3 receptor [4]) was 6.61 nM. For the same compound, the Activity [5] was “inactive”.
In the case of `CCCCC(c1ccc(-c2ccc(CN3CCCCC3)cc2)cc1)N1CCCCC1` (racemic), the pKb (Histamine H3 receptor [1]) is reported as 8.81, the Activity [2] is reported as “inactive” and the Ki (Histamine H4 receptor) is reported as ≥ 31600 nM. For the same compound, the Ki (Histamine H3 receptor [3]) was 1.29 nM, the Ki (Histamine H3 receptor [4]) was 4.27 nM and the Activity [5] was “inactive”.
For `CCCC[C@H](c1ccc(-c2ccc(CN3CCCCC3)cc2)cc1)N1CCCC[C@@H]1C`, the pKb (Histamine H3 receptor [1]) was 8.91, the Activity [2] was “inactive” and the Ki (Histamine H4 receptor) was ≥ 31600 nM. The Ki (Histamine H3 receptor [3]) was 3.02 nM, the Ki (Histamine H3 receptor [4]) was 26.3 nM and the Activity [5] was “inactive”.
With `C[C@H]1CCCN1Cc1ccc(-c2ccc(CN3CCCCC3)cc2)cc1` the pKb (Histamine H3 receptor [1]) was 9.46, the Activity [2] was “inactive” and the Ki (Histamine H4 receptor) was ≥ 31600 nM. For the same compound, the Ki (Histamine H3 receptor [3]) was 0.661 nM, the Ki (Histamine H3 receptor [4]) was 0.372 nM and the Activity [5] was “inactive”.
